Consider six substances from ChEMBL document CHEMBL4364261, “Positive Charge Patterning and Hydrophobicity of Membrane-Active Antimicrobial Peptides as Determinants of Activity, Toxicity, and Pharmacokinetic Stability” (J Med Chem, 2019).

Calls of active or inactive are those of the source. The calls are words filed in the database; no cut-off is given here.

In one series the test system is Escherichia coli. Briefly: Binding affinity to Escherichia coli lipid extract liposome membrane at 25 uM by CD spectroscopic analysis.
Conditions: not given
Type of series: cell membranes. In a few lines:
(§1)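 CD spectra of 25 μM peptide in 10 mM Tris, 10 mM NaCl, pH 7.4, with 2 mg/mL E. coli total lipid extract or POPC liposomes, equilibrated overnight. Helicity judged at 222 nm. Average of at least three independent experiments.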
Turning to H-KAAKKFAKAWAKAFKAA-NH2, the outcome was Active.
Same read-out and setting: with H-KALKKFLKAWAKLFKAL-NH2 the entry was “Active”; with H-KKAKAFAKAWAKAFKAA-NH2, “Active”; with H-KKKAAFAKAWAKAFKAA-NH2, “Active”.
Still for that read-out and setting: in the case of H-KKKAAFLKLWAKLFKAL-NH2 it was “Active”.
The same measure, in the same setting: in the case of H-KKKKAAFAKAWAKAFAA-NH2 it was “Active”.

Another series has as its system Lipid bilayer. Put plainly: Binding affinity to terbium(3)-loaded POPC membrane at 10 uM measured for 10 mins by fluorescence assay relative to control. It is filed as ADME.
Conditions: not given
In a few lines: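 Tb3+-loaded liposomes, E. coli lipid or POPC, size-exclusion exchanged and diluted to 2.5% (v/v) in dipicolinic acid buffer, stirring. Peptide added at 10 μM. Tb3+ excited at 314 nm, emission at 544 nm recorded for 10 min. Liposome-only signal subtracted, normalized to a 0.1% Triton-lysed control as 100% disruption.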
Take H-KALKKFLKAWAKLFKAL-NH2: the Activity was 25 to 70%.
H-KKKAAFLKLWAKLFKAL-NH2 yielded an Activity of 25 to 70%.

The next series concerns Lipid bilayer. Put plainly: Binding affinity to POPC membrane at 25 uM by CD spectroscopic analysis. It is filed as ADME.
Conditions: not given
In a few lines:
as §1
Consider H-KAAKKFAKAWAKAFKAA-NH2, for which the Activity result is recorded as “Not Active”.
Regarding H-KALKKFLKAWAKLFKAL-NH2, the outcome was Active.
Same read-out and setting: with H-KKAKAFAKAWAKAFKAA-NH2 the entry was “Not Active”; with H-KKKAAFAKAWAKAFKAA-NH2, “Not Active”; with H-KKKAAFLKLWAKLFKAL-NH2, “Active”.
As to H-KKKKAAFAKAWAKAFAA-NH2, the Activity result is “Not Active”.

In a further series the test system is Escherichia coli. Briefly: Antibacterial activity against Escherichia coli K-12 measured after 20 hrs by microtiter dilution method. It is filed as functional. To be noted: K-12, 20 h. The method in brief: (§2)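 Mueller-Hinton broth microdilution; 2-fold serial dilutions of peptide from 0 to 50 μM incubated 20 h at 37 °C with 50 000 cfu/well from an overnight MHB culture. Bacterial growth read as background-subtracted OD600. MIC recorded as the peptide concentration at which growth is inhibited. P. aeruginosa isolates came from sputum of cystic fibrosis patients with infections persisting after inhaled tobramycin.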
As for H-KAAKKFAKAWAKAFKAA-NH2, the lowest concentration to inhibit growth (MIC) was 12.5 µM.
The substance H-KALKKFLKAWAKLFKAL-NH2 returned a minimal inhibitory concentration (MIC) of 1.6 µM.
The substance H-KKAKAFAKAWAKAFKAA-NH2 yielded an MIC of 12.5 µM.
H-KKKAAFAKAWAKAFKAA-NH2 displayed an MIC of 25 µM.
Still for that read-out and setting: in the case of H-KKKAAFLKLWAKLFKAL-NH2 it was 3.1 µM; in that of H-KKKKAAFAKAWAKAFAA-NH2, 12.5 µM.

A further series deals with Escherichia coli. Briefly: Induction of terbium(3)-loaded Escherichia coli lipid extract liposome membrane disruption at 10 uM measured after 20 mins by fluorescence assay relative to control. It is filed as cell membranes.
Conditions: not given
For the substance H-KAAKKFAKAWAKAFKAA-NH2, the Activity turned out to be 8%.
The same measure, in the same setting: with H-KALKKFLKAWAKLFKAL-NH2 the figure was 40%.
H-KKAKAFAKAWAKAFKAA-NH2 registered an Activity of 80%.
The same measure, in the same setting: in the case of H-KKKAAFAKAWAKAFKAA-NH2 it was 80%; in that of H-KKKAAFLKLWAKLFKAL-NH2, 40%.

The subject of the next series is Escherichia coli. Briefly: Binding affinity to Escherichia coli lipid extract liposome membrane at 10 uM by tryptophan fluorescence method. Type of series: cell membranes.
Conditions: not given
The method in brief:
(§3)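 Peptide at 10 μM in 10 mM Tris, 10 mM NaCl, pH 7.4, with 0.8 mg/mL E. coli total lipid extract or POPC liposomes, equilibrated overnight before recording. Trp excited at 280 nm, emission scanned 300–400 nm. After background subtraction, the wavelength of maximal emission was taken.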
On to H-KAAKKFAKAWAKAFKAA-NH2, for which the outcome was Active.
Still for that read-out and setting: with H-KKAKAFAKAWAKAFKAA-NH2 the entry was “Active”.
Still for that read-out and setting: in the case of H-KKKAAFAKAWAKAFKAA-NH2 it was “Active”; in that of H-KKKKAAFAKAWAKAFAA-NH2, “Active”.

The test system of a further series is Pseudomonas aeruginosa. Briefly: Antibacterial activity against tobramycin-pretreated Pseudomonas aeruginosa isolate 330 after 20 hrs by microtiter dilution method. It is filed as functional.
Conditions: not given
The method in brief: as §2
Take H-KAAKKFAKAWAKAFKAA-NH2: the MIC is over 50 µM.
In the case of H-KALKKFLKAWAKLFKAL-NH2, the MIC is 6.3 µM.
On to H-KKAKAFAKAWAKAFKAA-NH2, for which the MIC was over 50 µM.
The same measure, in the same setting: in the case of H-KKKAAFAKAWAKAFKAA-NH2 it was over 50 µM; in that of H-KKKAAFLKLWAKLFKAL-NH2, 6.3 µM; in that of H-KKKKAAFAKAWAKAFAA-NH2, over 50 µM.

Another series deals with Escherichia coli. Briefly: Binding affinity to Escherichia coli lipid extract liposome membrane at 10 uM by tryptophan fluorescence quenching method. Type of series: cell membranes.
Conditions: not given
In a few lines:
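Acrylamide quenching of Trp; peptide 10 μM with 0.8 mg/mL E. coli lipid liposomes. Excitation at 295 nm, emission 310–400 nm. Read-out is the Stern–Volmer slope, with larger slopes meaning more quenching. At least two independent experiments, error given as standard deviation.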
Regarding H-KAAKKFAKAWAKAFKAA-NH2, the outcome was Active.
The same measure, in the same setting: with H-KALKKFLKAWAKLFKAL-NH2 the entry was “inactive”.

System in a further series: not listed separately
Briefly: Stability of the compound assessed as Engyodontium album PMSF-pretreated proteinase K-mediated compound hydrolysis at 20 uM incubated for 10 mins at 70 degC by coomassie blue staining-based NuPAGE analysis. Type of series: ADME. To be noted: parengyodontium album, 1 h, in the assay text read “incubated for up to 1 hr at 37 degC” for “incubated for 10 mins at 70 degC”. The method in brief:
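Reactions stopped with 5 mM PMSF; PMSF-preinhibited enzyme served as control. Samples heated 70 °C for 10 min and run on 12% Bis-Tris gels with Coomassie staining. Band density normalized to T0.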
As to H-KAAKKFAKAWAKAFKAA-NH2, the Stability result is reported as “Unstable”.
Consider H-KKAKAFAKAWAKAFKAA-NH2, for which the Stability result was “Unstable”.
On the same count and under the same terms, with H-KKKAAFAKAWAKAFKAA-NH2 the entry was “Unstable”; with H-KKKKAAFAKAWAKAFAA-NH2, “Unstable”.

The subject of another series is Pseudomonas aeruginosa. Briefly: Antibacterial activity against tobramycin-pretreated Pseudomonas aeruginosa isolate 287 measured after 20 hrs by microtiter dilution method. It is filed as functional.
Conditions: not given
The method in brief:
as §2
In the case of H-KAAKKFAKAWAKAFKAA-NH2, the MIC was over 50 µM.
On the same count and under the same terms, with H-KALKKFLKAWAKLFKAL-NH2 the figure was 3.1 µM.
For H-KKAKAFAKAWAKAFKAA-NH2, the MIC is 50 µM.
Still for that read-out and setting: in the case of H-KKKAAFAKAWAKAFKAA-NH2 it was over 50 µM.
Same read-out and setting: in the case of H-KKKAAFLKLWAKLFKAL-NH2 it was 3.1 µM.
Take H-KKKKAAFAKAWAKAFAA-NH2: the minimum inhibitory concentration (MIC) was over 50 µM.

A further series concerns Pseudomonas aeruginosa. Put plainly: Antibacterial activity against tobramycin-pretreated Pseudomonas aeruginosa isolate 214 measured after 20 hrs by microtiter dilution method. Type of series: functional.
Conditions: not given
In a few lines: as §2
H-KAAKKFAKAWAKAFKAA-NH2: the MIC is over 50 µM.
Same read-out and setting: in the case of H-KALKKFLKAWAKLFKAL-NH2 it was 3.1 µM; in that of H-KKAKAFAKAWAKAFKAA-NH2, 50 µM.
As to H-KKKAAFAKAWAKAFKAA-NH2, the MIC came to 50 µM.
The same measure, in the same setting: with H-KKKAAFLKLWAKLFKAL-NH2 the figure was 3.1 µM.
Still for that read-out and setting: in the case of H-KKKKAAFAKAWAKAFAA-NH2 it was 50 µM.

A further series deals with Lipid bilayer. Put plainly: Binding affinity to POPC membrane at 10 uM by tryptophan fluorescence method.
Conditions: not given
It is filed as ADME. The method in brief:
as §3
For H-KALKKFLKAWAKLFKAL-NH2, the result was Active.
Same read-out and setting: in the case of H-KKKAAFLKLWAKLFKAL-NH2 it was “Active”.

System in another series: not listed separately
Briefly: Hemolytic activity in human RBC assessed as hemolysis at 320 to 640 uM measured after 1 hr. It is filed as ADME, cell-based, Erythrocyte. To be noted: human red blood cells (erythrocytes), read-out: Activity. In a few lines:
(§4)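 Fresh human erythrocytes washed and resuspended in PBS to a final 4% (v/v). Incubated 1 h at 37 °C with 2-fold serial peptide dilutions from 0 to 640 μM. Supernatant absorbance at 540 nm; PBS taken as 0% and 1% Triton as 100% hemolysis. Standard deviation reported; one-way ANOVA applied.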
H-KAAKKFAKAWAKAFKAA-NH2: the hemolysis at 1 h, up to 640 µM is under 1%.
The same measure, in the same setting: in the case of H-KALKKFLKAWAKLFKAL-NH2 it was under 1%.
On to H-KKAKAFAKAWAKAFKAA-NH2, for which the hemolysis at 1 h, up to 640 µM was under 1%.
Same read-out and setting: in the case of H-KKKAAFAKAWAKAFKAA-NH2 it was under 1%; in that of H-KKKKAAFAKAWAKAFAA-NH2, under 1%.

System in another series: not listed separately
Briefly: Hemolytic activity in human RBC assessed as hemolysis at 40 uM measured after 1 hr. Type of series: ADME, cell-based, Erythrocyte. As to conditions: human red blood cells (erythrocytes), read-out: Activity. In a few lines: as §4
For H-KAAKKFAKAWAKAFKAA-NH2, the hemolysis at 1 h, 40 µM is 0%.
Same read-out and setting: with H-KALKKFLKAWAKLFKAL-NH2 the figure was 81%.
Still for that read-out and setting: in the case of H-KKAKAFAKAWAKAFKAA-NH2 it was 0%; in that of H-KKKAAFAKAWAKAFKAA-NH2, 0%; in that of H-KKKAAFLKLWAKLFKAL-NH2, 100%.
The same measure, in the same setting: with H-KKKKAAFAKAWAKAFAA-NH2 the figure was 0%.

For another series, the system named is Pseudomonas aeruginosa. Briefly: Antibacterial activity against Pseudomonas aeruginosa PAO1 measured after 20 hrs by microtiter dilution method. Type of series: functional. To be noted: PAO1, 20 h. In a few lines: as §2
Substance H-KAAKKFAKAWAKAFKAA-NH2 yielded an MIC of 50 µM.
The substance H-KALKKFLKAWAKLFKAL-NH2 yielded a minimal inhibitory concentration (MIC) of 3.1 µM.
The substance H-KKAKAFAKAWAKAFKAA-NH2 came in with an MIC of 25 µM.
Still for that read-out and setting: with H-KKKAAFAKAWAKAFKAA-NH2 the figure was 50 µM; with H-KKKAAFLKLWAKLFKAL-NH2, 3.1 µM.
The same measure, in the same setting: in the case of H-KKKKAAFAKAWAKAFAA-NH2 it was 50 µM.

Another series has as its system Lipid bilayer. Briefly: Binding affinity to 11,12-BrPC-loaded POPC membrane at 10 uM by tryptophan fluorescence method. It is filed as ADME.
Conditions: not given
H-KALKKFLKAWAKLFKAL-NH2: the outcome was Active.

In the next series the test system is Pseudomonas aeruginosa. Briefly: Antibacterial activity against tobramycin-pretreated Pseudomonas aeruginosa isolate 380 after 20 hrs by microtiter dilution method. Type of series: functional.
Conditions: not given
The method in brief:
as §2
Regarding H-KAAKKFAKAWAKAFKAA-NH2, the MIC is over 50 µM.
On the same count and under the same terms, in the case of H-KALKKFLKAWAKLFKAL-NH2 it was 6.3 µM; in that of H-KKAKAFAKAWAKAFKAA-NH2, over 50 µM.
The same measure, in the same setting: in the case of H-KKKAAFAKAWAKAFKAA-NH2 it was over 50 µM; in that of H-KKKAAFLKLWAKLFKAL-NH2, 3.1 µM.
Take H-KKKKAAFAKAWAKAFAA-NH2: the MIC came out at 50 µM.
